Assay results reported in ChEMBL document CHEMBL4118192, “BET bromodomain ligands: Probing the WPF shelf to improve BRD4 bromodomain affinity and metabolic stability” (Bioorg Med Chem, 2018).

Key:
Assay type in all cases: functional
[1] = test system: SNB-75; test: Growth inhibition of human SNB75 cells at 10 uM after 48 hrs by sulforhodamine B assay relative to control; settings: SNB-75, 48 h, read-out: GI
Summary of the method: (§1)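 NCI-60 human cancer cell line screen, single dose of 10 μM for 48 h. Cellular protein content read by sulforhodamine B staining; growth inhibition expressed relative to untreated control.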

[2] = test system: NCI-H322M; test: Growth inhibition of human NCI-H322M cells after 48 hrs by sulforhodamine B assay
Summary of the method: (§2)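 NCI-60 panel follow-up: five concentrations from 10 nM to 100 μM, 48 h exposure. Growth read by sulforhodamine B protein staining. GI50 derived from the concentration-response, with the concentration for total growth inhibition (TGI) also recorded when below 100 μM.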

[3] = test system: IGROV-1; test: Growth inhibition of human IGROV1 cells after 48 hrs by sulforhodamine B assay; settings: IGROV-1, 48 h
Summary of the method: (§3)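 NCI-60 panel screen. Cells were exposed for 48 h at five concentrations between 10 nM and 100 μM. Cellular protein was read by sulforhodamine B staining, and GI50 and total growth inhibition (TGI) concentrations were derived.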

[4] = test system: NCI-H322M; test: Growth inhibition of human NCI-H322M cells at 10 uM after 48 hrs by sulforhodamine B assay relative to control; settings: read-out: GI
Summary of the method: (§4)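 NCI-60 human cancer cell line screen, single-dose pass: cells exposed to 10 μM for 48 h. Cellular protein content read out by sulforhodamine B staining, and growth inhibition expressed relative to untreated control.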

[5] = test system: HCT-15; test: Growth inhibition of human HCT15 cells after 48 hrs by sulforhodamine B assay; settings: HCT-15, 48 h; summary of the method: as §3
[6] = test system: COLO 205; test: Growth inhibition of human COLO205 cells at 10 uM after 48 hrs by sulforhodamine B assay relative to control; settings: COLO 205, 48 h, read-out: GI
Summary of the method: (§5)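 NCI-60 single-dose screen at 10 μM for 48 h. Percent growth inhibition was measured by sulforhodamine B staining of cellular protein.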

[7] = test system: 786-0; test: Growth inhibition of human 786-0 cells after 48 hrs by sulforhodamine B assay; settings: 786-0, 48 h; summary of the method: as §3
[8] = test system: RPMI-8226; test: Growth inhibition of human RPMI8226 cells after 48 hrs by sulforhodamine B assay; settings: RPMI-8226, 48 h; summary of the method: as §2
[9] = test system: A498; test: Growth inhibition of human A498 cells after 48 hrs by SRB assay; settings: A498, 48 h
Summary of the method: (§6)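 In-house assay. Cells were seeded into 96-well plates at a density for exponential growth and treated with a concentration range for 48 h. They were then fixed in 10% (w/v) TCA and stained with sulforhodamine B. The 50% growth-inhibitory concentration relative to control cells was calculated as the mean of three repeats ± standard deviation.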

[10] = test system: A549; test: Growth inhibition of human A549/ATCC cells after 48 hrs by sulforhodamine B assay; settings: A549, 48 h; summary of the method: as §3
[11] = test system: SK-MEL-28; test: Growth inhibition of human SK-MEL-28 cells after 48 hrs by sulforhodamine B assay; settings: SK-MEL-28, 48 h; summary of the method: as §2
[12] = test system: HOP-62; test: Growth inhibition of human HOP62 cells after 48 hrs by sulforhodamine B assay; settings: HOP-62, 48 h; summary of the method: as §3
[13] = test system: T47D; test: Growth inhibition of human T47D cells at 10 uM after 48 hrs by sulforhodamine B assay relative to control; settings: read-out: GI; summary of the method: as §1
[14] = test system: OVCAR-3; test: Growth inhibition of human OVCAR3 cells after 48 hrs by sulforhodamine B assay; settings: OVCAR-3, 48 h; summary of the method: as §2
[15] = test system: Hs-578T; test: Growth inhibition of human Hs 578T cells after 48 hrs by sulforhodamine B assay; summary of the method: as §3
[16] = test system: UACC-62; test: Growth inhibition of human UACC62 cells at 10 uM after 48 hrs by sulforhodamine B assay relative to control; settings: UACC-62, 48 h, read-out: GI; summary of the method: as §1
[17] = test system: OVCAR-8; test: Growth inhibition of human OVCAR8 cells at 10 uM after 48 hrs by sulforhodamine B assay relative to control; settings: OVCAR-8, 48 h, read-out: GI; summary of the method: as §4
[18] = test system: SF-539; test: Growth inhibition of human SF539 cells at 10 uM after 48 hrs by sulforhodamine B assay relative to control; settings: SF-539, 48 h, read-out: GI; summary of the method: as §4
[19] = test system: K562; test: Growth inhibition of human K562 cells after 48 hrs by sulforhodamine B assay; settings: K562, 48 h; summary of the method: as §3
[20] = test system: NCI/ADR-RES; test: Growth inhibition of human NCI-ADR-RES cells at 10 uM after 48 hrs by sulforhodamine B assay relative to control; settings: read-out: GI; summary of the method: as §4
[21] = test system: 786-0; test: Growth inhibition of human 786-0 cells at 10 uM after 48 hrs by sulforhodamine B assay relative to control; settings: 786-0, 48 h, read-out: GI; summary of the method: as §5
[22] = test system: MCF7; test: Growth inhibition of human MCF7 cells at 10 uM after 48 hrs by sulforhodamine B assay relative to control; settings: MCF7, 48 h, read-out: GI; summary of the method: as §5
[23] = test system: HT-29; test: Growth inhibition of human HT-29 cells after 48 hrs by SRB assay; settings: HT-29, 48 h; summary of the method: as §6
[24] = test system: M14; test: Growth inhibition of human M14 cells after 48 hrs by sulforhodamine B assay; settings: M14, 48 h; summary of the method: as §3
[25] = test system: LOX IMVI; test: Growth inhibition of human LOXIMVI cells at 10 uM after 48 hrs by sulforhodamine B assay relative to control; settings: read-out: GI; summary of the method: as §5
[26] = test system: MDA-MB-231; test: Growth inhibition of human MDA-MB-231 cells at 10 uM after 48 hrs by sulforhodamine B assay relative to control; settings: MDA-MB-231, 48 h, read-out: GI; summary of the method: as §5
[27] = test system: CCRF-CEM; test: Growth inhibition of human CCRF-CEM cells after 48 hrs by sulforhodamine B assay; summary of the method: as §3
[28] = test system: HOP-62; test: Growth inhibition of human HOP62 cells at 10 uM after 48 hrs by sulforhodamine B assay relative to control; settings: HOP-62, 48 h, read-out: GI; summary of the method: as §5
[29] = test system: IGROV-1; test: Growth inhibition of human IGROV1 cells at 10 uM after 48 hrs by sulforhodamine B assay relative to control; settings: IGROV-1, 48 h, read-out: GI; summary of the method: as §5
[30] = test system: SK-MEL-2; test: Growth inhibition of human SK-MEL-2 cells after 48 hrs by sulforhodamine B assay; settings: SK-MEL-2, 48 h; summary of the method: as §2
[31] = test system: NCI-H23; test: Growth inhibition of human NCI-H23 cells at 10 uM after 48 hrs by sulforhodamine B assay relative to control; settings: NCI-H23, 48 h, read-out: GI; summary of the method: as §4
[32] = test system: LOX IMVI; test: Growth inhibition of human LOXIMVI cells after 48 hrs by sulforhodamine B assay; summary of the method: as §3
[33] = test system: RPMI-8226; test: Growth inhibition of human RPMI8226 cells at 10 uM after 48 hrs by sulforhodamine B assay relative to control; settings: RPMI-8226, 48 h, read-out: GI; summary of the method: as §4
[34] = test system: HOP-92; test: Growth inhibition of human HOP92 cells at 10 uM after 48 hrs by sulforhodamine B assay relative to control; settings: HOP-92, 48 h, read-out: GI; summary of the method: as §5
[35] = test system: SNB-19; test: Growth inhibition of human SNB19 cells after 48 hrs by sulforhodamine B assay; settings: SNB-19, 48 h; summary of the method: as §2
[36] = test system: COLO 205; test: Growth inhibition of human COLO205 cells after 48 hrs by sulforhodamine B assay; settings: COLO 205, 48 h; summary of the method: as §3

With `COc1ccccc1S(=O)(=O)Nc1ccc2c(c1)CN(C)C(=O)N2` the inhibition of growth at 10 µM [1] was 82.5%, the GI50 [2] was 6 µM and the GI50 [3] was 6.3 µM. The inhibition of growth at 10 µM [4] was 57.1%, the GI50 [5] was 3.2 µM and the inhibition of growth at 10 µM [6] was 61.6%. For the same compound, the GI50 [7] was 12 µM, the GI50 [8] was 2.2 µM and the GI50 [9] was 1.8 µM. It also gave a TGI [9] of 6 µM, a GI50 [10] of 19.5 µM and a GI50 [11] of 6.2 µM. It also gave a GI50 [12] of 2.5 µM, an inhibition of growth at 10 µM [13] of 68.6% and a GI50 [14] of 4 µM. The TGI [14] was 87.1 µM, the GI50 [15] was 1.9 µM and the TGI [15] was 63.1 µM. For the same compound, the inhibition of growth at 10 µM [16] was 70.7%, the inhibition of growth at 10 µM [17] was 43.8% and the inhibition of growth at 10 µM [18] was 49.9%. It also gave a GI50 [19] of 4.6 µM, an inhibition of growth at 10 µM [20] of 31.1% and an inhibition of growth at 10 µM [21] of 27.3%. For the same compound, the inhibition of growth at 10 µM [22] was 78.5%, the GI50 [23] was 3 µM and the GI50 [24] was 2.9 µM. It also gave an inhibition of growth at 10 µM [25] of 70.9%, an inhibition of growth at 10 µM [26] of 45.3% and a GI50 [27] of 7.8 µM. It also gave an inhibition of growth at 10 µM [28] of 55.7%, an inhibition of growth at 10 µM [29] of 76% and a GI50 [30] of 29.5 µM. The inhibition of growth at 10 µM [31] was 43.3%, the GI50 [32] was 3.5 µM and the TGI [32] was 21.4 µM. For the same compound, the inhibition of growth at 10 µM [33] was 95.7%, the inhibition of growth at 10 µM [34] was 97.6% and the GI50 [35] was 4.8 µM. The GI50 [36] was 3 µM.
